Laboratory results published in publication PMC10349574 (Drug Design, Development and Therapy, 2023).
“Also recorded” adds a separate entry of the source.

Legend:
DU145 cells [1] = assay: Cell cycle assay, propidium iodide flow cytometry; type: cell-based; conditions: DU145, 24 h
How it was run: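 DU145 cells were treated 24 h after plating with increasing test compound concentrations (3, 10, 30 μM) or silibinin (30 μM), and harvested 24 h later. They were PBS-washed, fixed in ice-cold 70% ethanol for ≥24 h, rewashed in room-temperature PBS and stained with propidium iodide plus RNase-A (30 min, 37 °C). Flow cytometry followed. Data are mean ± SD of three experiments.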

DU145 cells [2] = assay: Apoptosis assay, Annexin V-FITC/Propidium Iodide flow cytometry; type: cell-based; conditions: 24 h
How it was run: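 DU145 cells in six-well plates were treated 24 h at 37 °C with vehicle, test compound (3, 10, 30 μM) or silibinin reference (30 μM). Cells were harvested, washed in ice-cold PBS, stained with an Annexin V-FITC apoptosis kit and analysed by flow cytometry. Data are mean ± SD of three individual experiments.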

[3] = cited from earlier work

SMILES	effect on cell cycle (in words) (DU145 cells [1])	induction of apoptosis (in words) (DU145 cells [2]; DU145, 3, 10 and 30 μM)	ability to promote DU145 cell apoptosis relative to silibinin (DU145 cells [2]; DU145, same concentration of 30 μM)	Solubility in H2O [3]
COc1cc(C2Oc3cc(C4Oc5cc(O)cc(O)c5C(=O)C4OC(=O)CCC(=O)O[C@H]4O[C@@H](CO)C(O)[C@@H](O)[C@@H]4O)ccc3OC2CO)ccc1O (stereo partly drawn) [Compound 15, 5,7-Dihydroxy-2-[3-(4-hydroxy-3-methoxyphenyl)-2-(hydroxymethyl)-2,3-dihydrobenzo[b][1,4]dioxin-6-yl]-4-oxochroman-3-yl [(2R,3S,4R,6S)-3,4,5-trihydroxy-6-(hydroxymethyl)tetrahydro-2H-pyran-2-yl] succinate]	arrested cell cycle at G2/M phase; also recorded: blocked the tumor cells in G2/M -phase progression	induced apoptosis in DU145 cells; also recorded: markedly induced cell apoptosis in a dose-dependent manner	approximately 2 times	–
COc1cc(C2Oc3cc([C@H]4Oc5cc(O)cc(O)c5C(=O)[C@@H]4O)ccc3OC2CO)ccc1O (stereo partly shown) [Silibinin]	–	–	–	less than 0.4 mg/L
